ChEMBL document CHEMBL1140550, “New 'chemical probes' to examine the role of the hFPRL1 (or ALXR) receptor in inflammation” (Bioorg Med Chem Lett, 2007)
Activity calls are given as the source filed them. The rule behind the calls is not given here.

Tests used:
[1] = biological target: T1, N-formyl peptide receptor 2 (Homo sapiens, UniProt P25090); experiment: Agonist activity at human recombinant FPRL1 expressed in CHO cells assessed as calcium flux by aequorin based bioluminescence assay; assay type: functional, cell-based
T1 sequence (P25090 whole entry): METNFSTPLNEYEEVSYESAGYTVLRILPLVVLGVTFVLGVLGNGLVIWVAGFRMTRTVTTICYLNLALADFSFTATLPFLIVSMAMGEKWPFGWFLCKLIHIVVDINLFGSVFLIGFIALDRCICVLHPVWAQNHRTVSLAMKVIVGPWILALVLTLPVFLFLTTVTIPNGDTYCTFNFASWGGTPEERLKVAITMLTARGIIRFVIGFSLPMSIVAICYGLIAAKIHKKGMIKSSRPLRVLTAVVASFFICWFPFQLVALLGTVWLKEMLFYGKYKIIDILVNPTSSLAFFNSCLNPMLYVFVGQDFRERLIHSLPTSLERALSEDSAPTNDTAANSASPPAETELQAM
Method in brief: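 EC50 from Ca2+ flux in recombinant CHO cells co-expressing human FPRL1, Gα15 protein and aequorin. Values without standard deviation are the mean of two data points.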

fMet-Leu-Phe receptor = biological target: T2, fMet-Leu-Phe receptor (Homo sapiens, UniProt P21462); experiment: Agonist activity at human recombinant FPR expressed in CHO cells assessed as calcium flux by aequorin based bioluminescence assay; assay type: functional, cell-based
T2 sequence (P21462 whole entry): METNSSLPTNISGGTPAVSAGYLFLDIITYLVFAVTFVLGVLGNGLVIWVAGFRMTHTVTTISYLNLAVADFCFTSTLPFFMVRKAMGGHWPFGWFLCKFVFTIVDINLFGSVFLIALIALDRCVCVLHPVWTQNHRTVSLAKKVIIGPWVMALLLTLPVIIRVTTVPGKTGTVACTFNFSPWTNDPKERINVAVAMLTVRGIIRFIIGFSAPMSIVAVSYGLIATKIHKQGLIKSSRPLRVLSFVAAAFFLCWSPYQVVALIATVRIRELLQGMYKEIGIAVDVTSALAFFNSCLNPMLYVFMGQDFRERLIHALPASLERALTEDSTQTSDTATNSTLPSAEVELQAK
Method in brief: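 CHO cells stably transfected with human FPR, aequorin and Gα15 protein; EC50 derived from Ca2+ flux read by aequorin luminescence.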

Blood = experiment: Stimulation of IL6 secretion in human whole blood after 18 hrs; assay type: functional, tissue-based
Method in brief: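 Heparinized human whole blood, 50% final, preincubated with compound for 1 h at 37 °C, 5% CO2, then stimulated with IL-1β (300 pM final) for 18 h. Final DMSO 0.1%. IL-6 in supernatant/plasma measured by electrochemiluminescence immunoassay.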

[2] = Inhibition of fMLP-induced human PMN migration after 45 mins; assay type: functional; settings: 0.75 h
Method in brief: (§1)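 Human polymorphonuclear neutrophils from at least three donors, exposed to compound (final DMSO 0.1%). Migration toward a gradient of IL-8 or fMLP chemo-attractant (10 nM each) followed by fluorescence. Mean IC50 reported.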

[3] = Inhibition of IL8-induced human PMN migration after 45 mins; assay type: functional; settings: 0.75 h; method in brief: as §1

EC50 [1] [nM]	EC50 (fMet-Leu-Phe receptor) [nM]	IC50 [2] [nM]	IC50 [3] [nM]	SMILES	Activity (Blood)
1870	> 10000	–	–	CCc1nc2ccccc2n1[C@@H]1CCN(C(=O)c2nc3ccc(OC)cc3[nH]2)C1	–
> 10000	–	–	–	CC(C)c1c(NC(=O)Nc2ccccc2Cl)c(=O)n(-c2ccccc2)n1C	–
–	–	640	240	CC(C)c1c(NC(=O)Nc2ccc(Cl)cc2)c(=O)n(-c2ccccc2)n1C	Active
